Dynein transport: dynein cargo transport inhibition. AID 1381. 3617.4 mouse cells, GR-EGFP nuclear translocation imaging; test concentration mostly 20 µM; stimulated with dexamethasone, 1 µM; stronger effect = lower value. 220,000 tested, 0.47% active. z-score, hits read low;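 active = plate z-score of nuclear minus cytoplasmic receptor signal below a set negative limit, without overly bright fluorescence or cell loss, cut at about -3.5 in these data, passing the limit was not always enough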;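 also: z-score of nuclear minus cytoplasmic ring GR-EGFP intensity difference per well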
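Buffer or medium: tet-free medium with charcoal-stripped serum / Also added: dexamethasone agonist, 1.0 µM final, for 30 min / Timing: induction 48 h, compound 1 h, agonist 30 min / Measured by: high-content fluorescence imaging after fixation / Read-out: nuclear-to-cytoplasmic GR-EGFP distribution per well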
MEKK2 mut-MEK5: signal of MEK5 binding to mutant human MEKK2 PB1 domain; bead flow cytometry, Alexa488-MEK5 binding to MEKK2 mutant; percent response, % at 10 µM; 290,000 tested, 0.35% active; AID 1530; in the data active = percent response above about 24%, passing the limit was not always enough
MEKK3 PB1 HTS: raises or lowers MEK5 binding to the human MEKK3 PB1 domain; bead-based flow cytometry, Alexa488-MEK5 binding to MEKK3; actives lie on both sides; 0 = blocked by unlabeled MEK5, 100 = vehicle; binding response (% of control), % at 10 µM; Q99759; AID 1529; 290,000 tested, 1.4% active;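 active = binding response more than 3 SD above or below the average of its plate-row segment, actives on both sides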;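 also: Alexa488 bead fluorescence after subtracting the streptavidin-only scavenger bead signal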
Target sequence (Q99759 whole entry, looked up, the tested form may be a part): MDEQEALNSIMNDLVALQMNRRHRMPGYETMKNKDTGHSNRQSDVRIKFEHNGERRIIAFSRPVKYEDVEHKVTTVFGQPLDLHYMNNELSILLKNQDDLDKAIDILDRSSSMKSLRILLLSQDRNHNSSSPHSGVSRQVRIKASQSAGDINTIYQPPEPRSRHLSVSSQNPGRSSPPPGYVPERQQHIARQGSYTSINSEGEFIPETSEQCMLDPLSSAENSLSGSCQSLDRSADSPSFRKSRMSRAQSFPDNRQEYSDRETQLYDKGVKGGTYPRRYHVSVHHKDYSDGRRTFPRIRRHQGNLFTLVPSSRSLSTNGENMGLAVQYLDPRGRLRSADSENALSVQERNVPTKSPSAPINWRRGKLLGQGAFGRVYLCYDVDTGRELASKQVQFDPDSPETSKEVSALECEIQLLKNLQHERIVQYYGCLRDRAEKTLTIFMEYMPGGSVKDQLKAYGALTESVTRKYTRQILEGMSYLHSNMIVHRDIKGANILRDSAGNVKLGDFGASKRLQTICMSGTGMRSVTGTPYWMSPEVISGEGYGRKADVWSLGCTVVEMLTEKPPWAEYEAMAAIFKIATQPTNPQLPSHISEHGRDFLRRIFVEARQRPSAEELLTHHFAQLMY
MEKK2 WT-MEK5: raises or lowers MEK5 binding to wildtype human MEKK2 PB1 domain; AID 1531; Q9Y2U5; 290,000 tested, 1.1% active; bead flow cytometry, Alexa488-MEK5 binding to MEKK2 WT; actives lie on both sides; binding response (% of control), % at 10 µM; in the data active = binding response below about 67% or above about 130%
ATG4B inhibitor: blocks human ATG4B protease cleavage of LC3 substrate. ATG4B cleavage of LC3-PLA2, NBD-HPC fluorescence, 1 h. 340,000 tested, 0.51% active. Q9Y4P1. inhibition, % at 8.33 µM; in the data active = inhibition above about 40%
B2AR ag: agonists of human beta-2 adrenergic receptor inducing internalization; P07550; Am2.2-beta2AR cells, FAP receptor internalization, flow cytometry; response, % (no concentration beside the values); 340,000 tested, 0.43% active;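 active = response above a set limit, near 3 SD of response in nonfluorescent compounds, cut at about 42% in these data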
MEKK2wt confirm: raises or lowers MEK5 binding to wildtype human MEKK2, retest. shares compounds with MEKK3 PB1 HTS. bead flow cytometry, Alexa488-MEK5 binding to MEKK2 WT; actives lie on both sides. binding response (% of control), % at 10 µM. 5,900 tested, 2.4% active; in the data active = binding response below about 16% or above about 210%; inactive = in between
MEKK2mut-MEK5: signal of MEK5 binding to mutant human MEKK2, retest | percent response, % at 10 µM | 5,900 tested, 2% active | shares compounds with MEKK3 PB1 HTS | bead flow cytometry, Alexa488-MEK5 binding to MEKK2 mutant; in the data active = percent response mostly above about 71%, no sharp cut-off; inactive = mostly below about 38%;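 also: higher means compound restores mutant binding toward wildtype level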
MEKK3 confirm: confirmation of inhibitors of MEK5 binding to human MEKK3 | shares compounds with MEKK3 PB1 HTS | bead flow cytometry, Alexa488-MEK5 binding to MEKK3; stronger effect = lower value | binding response (% of control), % at 10 µM | 5,900 tested, 1.8% active | AID 1894;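 active = binding response below 72% of control, or above a set upper limit, though filed actives all read lower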
Hits are given with their value; - = inactive; . = no result given; + = active, no number; [ ] = dose if it differs, or a comment. Hits are enriched below; roughly 2.9% of the tested compounds scored in any of these assays.

SMILES | Dynein transport | MEKK2 mut-MEK5 | MEKK3 PB1 HTS | MEKK2 WT-MEK5 | ATG4B inhibitor | B2AR ag | MEKK2wt confirm | MEKK2mut-MEK5 | MEKK3 confirm
COc1ccc(CN(C(=S)Nc2ccccc2)C2CC(=O)N(c3ccc(F)cc3)C2=O)cc1 (stereo not drawn) | - | - | - | - | - | - | . | . | .
OCCCCCNc1ncnc2ccccc12 | - | - | 128 | - | - | - | - | - | -
COCC(=O)N1CCC(Oc2ccc(C(=O)NCCc3ccncc3)cc2)CC1 | - | + | 128 | 610 | - | - | - | - | -
CCN1CCN(Cc2ccc(NC(=O)c3cc(NC(=O)c4cncc(-c5ccc(C#N)cc5)c4)cc(OC)c3)cc2C(F)(F)F)CC1 | - | 131 | - | 189 | - | - | - | - | 38
O=C(Cc1cccc(NC(=O)C2CCCN(C(=O)C3CC3)C2)c1)Nc1cccc(C(=O)N2CCOCC2)c1 (stereo not drawn) | . | . | . | . | - | - | . | . | .
COc1ccc(C2=NS(=O)(=O)N(C)C(C(=O)N3CCCCC3)=C2)cc1OC | . | - | - | - | - | - | . | . | .
O=C(Nc1nnc(-c2ccccc2)o1)C1CCCN1S(=O)(=O)c1cccs1 (stereo not drawn) | . | . | . | . | - | - | . | . | .
NC(N)=N/N=C/c1ccc(OCc2ccccc2)cc1 | - | - | - | 162[inhibitor] | - | - | - | - | -
CN(C)CCCN(C(=O)c1ccc2c(c1)CCCC2)c1nc2ccc(Cl)cc2s1 | - | 78 | - | 196 | - | - | 221 | - | -
CN=c1scc(C)n1/N=C/c1cc(Br)c(O)c(OC)c1 | - | - | - | - | - | - | . | . | .
COc1ccc(-c2[nH]ncc2CN2CCCCCCC2)c(OC)c1 | - | 98.0 | - | 223.0 | - | - | 214.0 | 79.0 | -
COc1ccc(C)cc1Nc1nc(N)c2cc(OC)c(OC)cc2n1 | . | - | - | - | - | - | . | . | .
O=C(NCCc1ccccc1)C(=O)NCC1CCCO1 (stereo not drawn) | - | - | 12[inhibitor] | 17[inhibitor] | - | - | - | - | -
Oc1ccc(N=Nc2n[nH]c(-c3ccccc3)n2)cc1 | - | - | - | - | - | - | . | . | .
COc1ccc(OCC(=O)N/N=C/c2cccn2-c2cccc(C(=O)O)c2)cc1 | . | . | . | . | - | - | . | . | .
COCC(=O)Nc1cc(C(=O)Nc2ccccc2)ccc1Cl | - | - | - | - | . | . | . | . | .
O=C1CC(c2ccccc2)CN1C(=O)c1cccnc1 (stereo not drawn) | - | - | 141.0 | - | - | - | - | - | -
COc1ccc(Nc2sc(C(=O)c3ccc(Cl)cc3)c(N)c2C(=O)Nc2ccccc2OC)cc1 | - | - | - | - | - | - | . | . | .
CCN(CC)c1ccc2cc(C(=O)Nc3ccccn3)c(=O)oc2c1 | - | - | - | 58[inhibitor] | - | - | - | - | -
COC(=O)c1ccc(C(=O)OC)c(NC(=O)C(C)(C)C)c1 | - | - | - | - | - | - | . | . | .
CCn1c(N2CCN(S(=O)(=O)c3ccc(F)cc3)CC2)nc2ccccc21 | - | - | - | - | - | - | . | . | .
CCN1CCC(CNCc2cn(-c3ccc(OC)cc3)nc2-c2ccccc2Cl)C1 (stereo not drawn) | - | - | - | 180.0 | - | - | - | - | -
COc1cc2nc(N3CCN(c4cc(C)ccc4C)CC3)nc(N)c2cc1OC | . | 42 | - | 186 | - | - | 226 | 75 | -
O=C(O)C1Nc2ccc(C(F)(F)F)cc2C2OCCC12 (stereo not drawn) | . | - | 78.0[inhibitor] | - | - | - | - | - | -

Compound activity deposited in PubChem BioAssay by several laboratories.
